Source: PubChem BioAssay (The Scripps Research Institute Molecular Screening Center)
Hits are enriched below; roughly 2.7% of the tested compounds scored in any of these assays.
PAFAH1B3 FP inh: inhibitors of human PAFAH1B3; Q15102; recombinant PAFAH1B3, FP-rhodamine probe, fluorescence polarization; inhibition, % at 3.39 µM; 340,000 compounds, 0.28% hits;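 active = inhibition above the screen-wide average of all tested compounds plus 3 SD, cut at about 25% in these data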;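 also: 0% = enzyme with DMSO only and 100% = wells lacking PAFAH1B3 protein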
Target sequence (Q15102 whole entry, looked up): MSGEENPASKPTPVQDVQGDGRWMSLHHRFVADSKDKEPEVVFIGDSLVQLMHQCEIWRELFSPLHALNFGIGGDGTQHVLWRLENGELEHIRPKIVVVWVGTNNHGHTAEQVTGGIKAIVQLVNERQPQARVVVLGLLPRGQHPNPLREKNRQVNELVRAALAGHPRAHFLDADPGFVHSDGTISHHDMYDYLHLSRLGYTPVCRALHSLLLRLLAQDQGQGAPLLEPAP
PAFAH1B2 FP inh: PAFAH1B2 (human) inhibition | P68402 | recombinant PAFAH1B2, FP-rhodamine activity probe, fluorescence polarization | inhibition, % at 3.39 µM | 340,000 compounds, 1.2% hits | AID 492953;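 active = inhibition above the mean of all tested compounds plus 3 SD, cut at about 24% in these data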;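 also: 0% = enzyme with DMSO and 100% = wells lacking PAFAH1B2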
Target sequence (P68402 whole entry, looked up): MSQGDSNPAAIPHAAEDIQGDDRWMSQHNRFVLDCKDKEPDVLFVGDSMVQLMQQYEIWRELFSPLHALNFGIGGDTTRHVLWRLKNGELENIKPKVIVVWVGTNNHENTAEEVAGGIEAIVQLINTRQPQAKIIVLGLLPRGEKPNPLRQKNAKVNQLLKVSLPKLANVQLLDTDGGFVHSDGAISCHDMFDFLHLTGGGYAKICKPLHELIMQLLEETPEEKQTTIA
PAFAH2 FP inh: PAFAH2 (human) inhibition; Q99487; recombinant PAFAH2, FP-rhodamine activity probe, fluorescence polarization; inhibition, % at 3.39 µM; 340,000 compounds, 0.99% hits; AID 492956;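 active = inhibition above the mean over all tested compounds plus 3 SD, cut at about 30% in these data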;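 also: inhibitors block probe labeling of enzyme so polarization drops; 0% = enzyme with DMSO and 100% = wells lacking PAFAH2 protein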
pPAFAH inh: inhibitors of human plasma PAF acetylhydrolase (pPAFAH) | inhibition, % at 3.39 µM | 330,000 compounds, 1.5% hits | recombinant pPAFAH, FP-rhodamine probe fluorescence polarization | Q13093;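 active = inhibition above the mean inhibition across the screen plus 3 SD, cut at about 25% in these data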;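 also: inhibitors block binding of the rhodamine activity-based probe so polarization drops; 0% = enzyme with DMSO and 100% = wells lacking pPAFAH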
ASAP1 GAP inh: inhibitors of human ASAP1 ArfGAP activity; 360,000 compounds, 0.19% hits; Q9ULH1; ASAP1-stimulated ARF1 GTP hydrolysis, GDP FP detection; inhibition, % at 16.5 µM; in the data active = inhibition above about 25%;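 also: 0% = vehicle with enzyme and substrate and 100% = no enzyme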
ARFGAP1 inh: inhibitors of rat ARFGAP1; 360,000 compounds, 0.26% hits; Q62848; inhibition, % at 16.5 µM; Arfgap1-stimulated ARF1 GTP hydrolysis, GDP FP detection;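 active = inhibition above a per-plate limit, mean inhibition of low control wells plus 3 SD, cut at about 25% in these data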;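 also: 0% = DMSO wells with enzyme and 100% = wells lacking Arfgap1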
Target sequence (Q62848 1-136 limits assumed): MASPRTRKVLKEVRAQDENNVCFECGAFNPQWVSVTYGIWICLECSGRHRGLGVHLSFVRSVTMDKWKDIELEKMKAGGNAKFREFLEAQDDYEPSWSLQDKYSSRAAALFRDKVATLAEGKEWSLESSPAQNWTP
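Repeats: one replicate per compound; assay system: rat Arfgap1 catalytic domain, aa 1-136; times: enzyme reaction 120 min at 25 °C after 20 min preincubation; detection: FP of antibody-bound GDP Alexa 633 tracer, ex 620/em 688 nm; benchmarks: high control wells lacking Arfgap1, low control full reaction with DMSO; reagent: human ARF1(Δ1-17)-GTP substrate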
Active calls of the source: *; · = no result shown.

SMILES	PAFAH1B3 FP inh	PAFAH1B2 FP inh	PAFAH2 FP inh	pPAFAH inh	ASAP1 GAP inh	ARFGAP1 inh
CC(=O)C1=C(C)OC2=C(C(=O)CCC2)[C@@]12C(=O)N(C)c1ccccc12	·	·	·	·	-2.5	3.4
O=c1[nH]c(O)c(/C=C2/C=CC(c3cc(Cl)ccc3Cl)=N2)c(=O)[nH]1	47.6*	76.4*	23.3	9.9	0.6	-7.5
Cc1ccc(/C=C2\C(=O)NC(=S)N(c3cccc(F)c3)C2=O)o1	0.1	4.1	13.8	29.2*	7.0	-9.6
BrCC(Br)C1CCC(Br)C(Br)C1 (stereo not drawn)	8.1	51.0*	7.4	1.2	-4.8	3.2
CC1Oc2cc3c(-c4c(O)cc(O)c5c(O)c6c(cc45)OC(C)C(C)C6=O)c(O)cc(O)c3c(O)c2C(=O)C1C (stereo not drawn)	60.4*	51.9*	46.0*	91.2*	·	·
COC(=O)C(O)(c1ccc(NC(=S)NC(=O)c2ccccc2)cc1)C(F)(F)F (stereo not drawn)	3.9	-2.9	-2.5	33.5*	-3.1	-0.2
CCCN1CCc2cccc3c2[C@H]1Cc1ccc(O)c(O)c1-3	16.1	2.8	-6.7	33.7*	·	·
COC(=O)C1=C(c2ccc(C(C)=O)cc2)C[C@@H]2CC[C@H]1N2C(=O)NCc1ccc(F)cc1	3.5	34.2*	-4.2	3.5	-1.4	-12.1
O=C(Nc1ccc(Cl)cc1C(=O)c1ccccc1)c1ccccc1	0.8	-1.2	4.4	28.7*	-7.7	-5.1
O=C(NCCN1CCC2(CC1)C(=O)NCN2c1ccccc1)c1cccs1	·	·	·	·	-3.6	-5.3
Cc1cc(/C=C2\C(=O)NC(=O)N(Cc3ccccc3)C2=O)c(C)n1-c1ccc(Cl)c(C(=O)O)c1	7.9	7.9	43.3*	28.1*	1.2	3.1
O=C(c1cc2c(s1)CCCCCC2)N1CCC2(CC1)OCCO2	3.8	2.7	24.9	33.3*	2.7	7.4
Cn1c(=O)c2c(nc(N/N=C/c3c(O)n(C4CCCCC4)c(=S)[nH]c3=O)n2C)n(C)c1=O	15.7	28.5*	10.1	9.2	-1.2	6.2
O=C1NC(=O)N(Cc2ccco2)C(=O)/C1=C/C=C/c1ccco1	3.5	5.2	33.2*	33.4*	7.0	15.1
O=C(O)C1(c2ccc(Cl)cc2)CCC1	-2.0	46.5*	0.8	4.3	13.0	0.4
COc1ccc(N2C(=O)/C(=C/c3ccc(C)o3)C(=O)NC2=S)cc1	5.3	-4.6	12.2	·	4.6	-8.1
COc1ccc2c(c1O)-c1c(OC)c(OC)cc3c1[C@H](C2)N(C)CC3	10.5	0.2	3.3	1.1	-8.7	-6.3
O=C1NC(=O)C(=Cc2ccc(Sc3ccccc3)o2)C(=O)N1	-0.6	29.3*	33.1*	11.7	-7.5	5.8
Cn1cc(C(=O)OCC(=O)Nc2ccccc2)c2ccccc21	0.0	2.0	84.5*	28.9*	6.5	15.2
Cc1ccc(N2C(=O)/C(=C/c3ccc(CN(CCC#N)S(C)(=O)=O)o3)C(=O)NC2=S)cc1C	·	·	·	32.2*	·	·
Cn1cc(C(=O)OCC(=O)Nc2ccccc2Cl)c2ccccc21	6.3	3.8	23.6	·	-14.5	1.1
O=C1NC(=S)N(c2ccc(F)cc2)C(=O)/C1=C/c1ccco1	·	·	·	83.1*	·	·
Cc1ccc(N2C(=O)NC(=O)/C(=C\c3ccoc3)C2=O)cc1	6.2	-3.9	3.1	9.2	-3.5	-2.4
Cc1cc(/C=C2/C(=O)NC(=O)N(c3ccccc3)C2=O)c(C)n1-c1ccc(F)cc1	-1.8	25.0*	29.1	7.5	-7.3	-3.3
COC(=O)C(O)(c1ccc(NC(=O)Oc2ccccc2)cc1)C(F)(F)F (stereo not drawn)	8.0	3.7	0.8	0.6	-0.2	9.0
SMILES	PAFAH1B3 FP inh	PAFAH1B2 FP inh	PAFAH2 FP inh	pPAFAH inh	ASAP1 GAP inh	ARFGAP1 inh
O=P(O)(Oc1ccccc1)OC(c1ccccc1)C(F)(F)F (stereo not drawn)	0.1	51.6*	67.3*	-11.1	4.0	0.5
O=C1NC(=O)C(Nc2ccc(Cl)c(Cl)c2)C(=O)N1	1.8	5.3	-1.8	·	47.2*	13.9
CN1CC[C@@H]2CN[C@H](c3ccccc3)C[C@@H]21	·	·	·	·	-4.0	-9.2
O=C1NC(=O)N(Cc2ccccc2)C(=O)/C1=C\C=C\c1ccco1	2.8	3.5	22.1	19.6	7.7	5.3
Nc1c(C(=O)NCC2CCCO2)c2nc3ccccc3nc2n1Cc1ccco1 (stereo not drawn)	-3.6	4.6	-4.0	25.3*	-0.9	1.0
Cc1cc(/C=C2\C(=O)NC(=O)N(Cc3ccco3)C2=O)c(C)n1-c1ccc(C(=O)O)cc1	-4.0	6.4	3.5	9.5	2.6	0.0
O=C(NCCN1CCC2(CC1)C(=O)NCN2c1ccccc1)c1ccc2ccccc2c1	·	·	·	·	-3.2	9.8
Cc1ccc(OCCn2cccc2/C=C2/C(=O)NC(=O)N(Cc3ccco3)C2=O)cc1	7.0	25.5*	14.5	22.0	-2.2	-11.2
O=C1NC(=S)N(c2ccc(F)cc2)C(=O)/C1=C\c1ccoc1	7.3	8.6	50.4*	·	·	·
COc1ccc(OC)c(N2C(=O)/C(=C/c3ccco3)C(=O)NC2=S)c1	·	·	·	87.1*	·	·
O=C1CCCN1C(=O)c1cncc(Br)c1	3.6	25.8*	-2.4	0.5	-10.5	-1.7
O=C(O)CCC(=O)NCCC1=c2ccccc2=N/C1=C\c1c(O)n(Cc2ccc(F)cc2)c(=S)[nH]c1=O	-1.7	40.6*	38.4*	13.8	11.4	6.7
O=P(OCCCl)(OCCCl)OCCCl	·	·	·	·	-9.3	6.1
O=C(NCCN1CCC2(CC1)C(=O)NCN2c1ccccc1)c1ccccc1F	·	·	·	·	-13.1	1.0
O=C(c1ccccc1)N1Cc2cc(Br)ccc2-n2nncc2C1	·	·	·	·	-3.1	-4.1
O=S(=O)(c1ccc(Cl)cc1)N1Cc2ccc(Br)cc2-n2nncc2C1	·	·	·	·	-2.1	-3.1
COC(=O)C1=C(c2ccc(OC(F)(F)F)cc2)C[C@@H]2CC[C@H]1N2C(=O)NCc1ccco1	·	·	·	·	4.2	4.2
O=C(NC1CCCCC1)N1Cc2cc(Br)ccc2-n2nncc2C1	·	·	·	·	3.4	-2.0
CN1C[C@H](CNC(=O)OCc2ccccc2)C[C@@H]2c3cccc4c3c(cn4C)C[C@H]21	3.0	0.3	6.8	26.9*	10.5	11.4
O=C(NCCN1CCC2(CC1)C(=O)NCN2c1ccccc1)c1ccc(Cl)cc1	·	·	·	·	-6.6	-2.2
CN1C[C@H](O)[C@H]2C[C@@H]1c1ccccc1O2	·	·	·	·	8.2	3.9
Cc1cccc(-n2c(O)c(/C=N/Nc3nc4c(c(=O)n(C)c(=O)n4C)n3C)c(=O)[nH]c2=S)c1	8.5	4.0	6.0	7.9	-3.7	0.4
CCC(C)/C=C(C)/C=C/C1=CC2=C(Cl)C(=O)C(C)(OC(C)=O)C(=O)C2=CO1 (stereo not drawn)	17.1	20.6	22.3	32.2*	·	·
COC(=O)C1=C(c2cccc(OCc3ccccc3)c2)C[C@@H]2CC[C@H]1N2C(=O)NCc1ccc(OC)c(OC)c1	-3.0	26.3*	-0.3	-0.3	4.8	-3.1
